FLuc inh counter – firefly luciferase enzyme inhibitors, primary screen, artefact control for luciferase-based inhibitor screens, biochemical, luminescence, ATPLite. Luciferin 4-monooxygenase (Photinus pyralis), P08659. 10 min. inhibition, % at 10 µM. 200,000 tested, 1.5% active. AID 1006, 2008;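 active = inhibition above about 50% when tested at 10 µM, limit read from the data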
ABCB1 block – ABCB1 efflux pump inhibitors, primary screen, cell-based, multiplex, flow cytometry, ABCG2 counter-screen | inhibition, % at 6.6 µM | 190,000 tested, 0.067% active | AID 1326, 2008 | ATP-dependent translocase ABCB1 (Homo sapiens), P08183 | CCRF-Adr cells, JC-1 efflux; in the data active = inhibition above about 40%;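 also: 0% = vehicle and 100% = reference inhibitor; higher value means more JC-1 retained so stronger ABCB1 efflux block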
FLuc stim CS – FLuc activators, initial screening, artefact control for FLuc-dependent activation tests, biochemical, ATPlite luminescence; activation factor at 10 µM; 200,000 tested, under 10 active; AID 1027, 2008; ATPlite luciferase biochemical, 10 min; 0 = ATP-free wells, 1 = DMSO control; Luciferin 4-monooxygenase (Photinus pyralis), P08659;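 active = luciferase activation factor, scaled between plate controls, of at least 2 with compound at 10 µM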
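Material: Luciferase/luciferin reagent mix; Doses: test compounds dosed from 2 mM stocks in 100% DMSO; Schedule: 10 min incubation after luciferase reagent addition, room temperature; Measured by: luminescence from luciferase reaction; Read-out: luminescence gain marking luciferase activators.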
ABCB6 inh 2 – ABCB6 transporter inhibitors, primary screen, K562-ABCB6 cells, flow cytometry, MLPCN library; ATP-binding cassette sub-family B member 6 (Homo sapiens), Q9NP58; K562-ABCB6 porphyrin accumulation, 1 h; stronger effect = lower value; fluorescence ratio to DMSO, % at 10 µM; 360,000 tested, 0.19% active; AID 602162, 2011;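 active = fluorescence ratio to DMSO below 75%, the collection mean minus 3 SD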;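 also: signal is porphyrin accumulated inside mitochondria; 100% equals median channel fluorescence of DMSO control wells; lower ratio means ABCB6 inhibition with less porphyrin fluorescence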
Target sequence (Q9NP58 whole entry, looked up): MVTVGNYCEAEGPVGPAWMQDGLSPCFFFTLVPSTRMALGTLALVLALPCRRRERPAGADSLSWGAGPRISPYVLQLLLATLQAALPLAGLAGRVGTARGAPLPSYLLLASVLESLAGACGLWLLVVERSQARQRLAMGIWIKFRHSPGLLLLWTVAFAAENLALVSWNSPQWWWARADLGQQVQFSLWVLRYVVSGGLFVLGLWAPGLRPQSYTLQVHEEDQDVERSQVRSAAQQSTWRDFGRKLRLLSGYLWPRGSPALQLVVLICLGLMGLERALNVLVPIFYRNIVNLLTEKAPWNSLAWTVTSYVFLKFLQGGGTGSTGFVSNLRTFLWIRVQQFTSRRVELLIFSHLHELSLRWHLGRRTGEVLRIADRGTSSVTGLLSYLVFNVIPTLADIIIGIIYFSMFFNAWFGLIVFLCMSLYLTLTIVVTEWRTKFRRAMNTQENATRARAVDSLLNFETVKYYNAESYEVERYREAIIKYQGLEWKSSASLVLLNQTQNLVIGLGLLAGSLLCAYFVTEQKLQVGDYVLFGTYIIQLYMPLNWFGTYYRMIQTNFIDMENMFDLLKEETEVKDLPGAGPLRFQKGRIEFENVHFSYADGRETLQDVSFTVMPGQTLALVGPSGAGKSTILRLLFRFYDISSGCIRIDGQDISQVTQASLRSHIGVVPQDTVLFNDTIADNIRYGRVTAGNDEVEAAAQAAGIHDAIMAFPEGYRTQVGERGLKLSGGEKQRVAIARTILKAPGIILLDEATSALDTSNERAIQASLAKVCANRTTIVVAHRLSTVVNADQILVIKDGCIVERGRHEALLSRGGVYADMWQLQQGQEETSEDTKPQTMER
Diaphorase act – compounds boosting diaphorase resazurin reduction – biochemical, uHTS, resorufin fluorescence, counter-screen for diaphorase-coupled primary assays, primary screen; 190,000 tested, 0.005% active; AID 1229, 2008; activation factor at 20 µM; Diaphorase/resazurin coupled assay, 16 min; stronger effect = higher value; 1 = vehicle wells, 0 = NADH-free wells;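 active = diaphorase activity raised at least twofold by the compound at 20 µM; inactive = activation factor below 2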
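Material: purified diaphorase enzyme from Clostridium kluyveri / Medium: HEPES pH 7.4 buffer with MgCl2 and Tween 20 / Schedule: enzyme reaction of 16 min at room temperature / Measured by: resorufin fluorescence, excitation 544 nm, emission 590 nm / Evaluation: rise in resorufin formation, marking diaphorase activation or chemical reduction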
ABCG2 block – ABCG2 efflux pump inhibitors, primary screen, multiplex with ABCB1, IgMXP3 cells, flow cytometry; Broad substrate specificity ATP-binding cassette transporter ABCG2 (Homo sapiens), Q9UNQ0; JC-1 efflux; inhibition, % at 6.6 µM; 190,000 tested, 0.1% active; AID 1325, 2008;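 active = inhibition above 80%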;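 also: 0% = DMSO and 100% = nicardipine control wells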
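test system = two drug-resistant human cell lines, ABCG2 and ABCB1 | amount = 3 million cells/mL final, two lines in 1:1 ratio | reagent = JC-1 transporter substrate | doses = one concentration, 6.6 µM final | incubation = 10 min at 25 °C | signal = flow cytometric JC-1 green MFI at 530 nm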
* = called active by the depositor; x = not tested or not shown. Many of the other results were omitted from the sample, so hits are more common in it than they were.

SMILES	FLuc inh counter	ABCB1 block	FLuc stim CS	ABCB6 inh 2	Diaphorase act	ABCG2 block
CSc1ccc(CCNC(=O)CCc2nnc3ccc(N4CCCCC4)nn23)cc1	x	x	x	96	x	x
CC1(C(=O)NS(=O)(=O)c2ccccc2)CCN1C(=O)C1(c2ccccc2)CCCC1 (centres undefined)	x	x	x	103	x	x
Cc1cc(C(=O)NC2CCCCC2)c(C)n1-c1ccc(F)cc1	51*	1	0.5	98	0.9	14
O=C(/C=C/c1ccccc1)c1ccc2c(c1)OCCCCO2	88*	0	0.1	92	0.8	10
Cc1[nH]c2ccccc2c1/C=C/c1nc2ccccc2c(=O)[nH]1	x	x	x	97	x	x
O=C(Nc1ccon1)c1cc2c(s1)CCCC2	70*	0	0.3	104	0.9	2
Cc1cc(-c2ccccc2)n2ncc(-c3ccccc3)c2n1	85*	0	0.1	99	0.8	6
O=c1c2ccccc2cnn1CCOc1ccccc1	83*	0	0.2	96	0.8	1
COc1ccc(/C=C2/SC(=O)NC2=O)cc1	54*	0	0.5	97	1	5
Cc1ccc(OCc2cc(C(=O)N3CCN(CC(=O)NC(C)C)CC3)no2)cn1	x	x	x	94	x	x
Cc1ccc(/C=c2/sc3nnc(-c4ccccc4Cl)n3c2=O)o1	6	2	0.9	101	0.8	58
Cc1cnc(NC(=O)c2cc3c(s2)CCCC3)s1	93*	1	0.1	89	0.8	3
COC(=O)C(C)N1C(=O)S/C(=C/c2cc(C)n(-c3ccccn3)c2C)C1=O (centres undefined)	58*	1	0.4	94	0.8	2
CCOCCCNC(=O)c1oc2ccc3c(c2c1C)C(O)CC(C)(C)O3 (centres undefined)	x	x	x	98	x	x
Cc1ccc(/C=C/C(=O)c2c(C)nc3ccccn23)cc1	54*	1	0.5	92	0.9	7
CCOC(=O)Cc1csc(NC(=O)/C=C\c2ccccc2Cl)n1	56*	1	0.4	100	0.7	3
COc1ccc(C(C)(NC(C)=O)c2nc(-c3ccc(F)c(Cl)c3)cs2)cc1 (centres undefined)	x	x	x	97	x	x
Cc1nn(-c2ccc3ccccc3c2)c(=O)c2ccccc12	13	1	0.9	121	1	7
CC1(C)Oc2ccc(NC(=O)c3ccco3)cc2O1	63*	0	0.4	102	0.9	4
Cc1cc(NCCCn2ccnc2)n2ncc(-c3ccccc3)c2n1	87*	1	0.1	101	1	9
Cn1nnnc1SCc1csc(Nc2ccccc2)n1	1	0	1	91	0.9	1
Cn1c(=O)c2c(ncn2CC(=O)OCc2ccccc2)n(C)c1=O	-1	1	1	103	0.9	3
Cc1cc(C)n(-c2ccc(C(=O)Nc3ccccn3)cc2)n1	65*	0	0.3	103	0.8	0
O=C(COC(=O)c1cccc(S(=O)(=O)N2CCCC2)c1)Nc1cccc(Br)c1	x	x	x	96	x	x
Cc1cc(C(=O)N/N=C/c2ccc3c(c2)OCO3)c(C)o1	64*	0	0.4	95	1	0
SMILES	FLuc inh counter	ABCB1 block	FLuc stim CS	ABCB6 inh 2	Diaphorase act	ABCG2 block
O=C(NCc1ccc2c(c1)OCO2)c1nc(S(=O)(=O)Cc2ccccc2)ncc1Cl	x	x	x	53*	x	x
O=C(/C=C/c1cccc([N+](=O)[O-])c1)Nc1cccc(NC(=O)c2ccco2)c1	-1	0	1	96	0.9	-6
COc1ccc(-c2cc(C3CCN(C(=O)OC(C)(C)C)CC3)[nH]n2)cc1	-3	1	1	91	0.8	4
O=c1[nH]cnc2scc(-c3ccc(-c4ccccc4)cc3)c12	60*	0	0.4	99	0.9	4
Cc1ccc(-c2cc(C(=O)N3CCCC3)no2)cc1	85*	1	0.2	99	1	5
Cc1cccc(C)c1OCCOC(=O)c1ccc(S(=O)(=O)N2CCCC2)cc1	x	x	x	97	x	x
COCCN(C(=O)c1cc(-c2ccncc2)nc2ccccc12)c1c(N)n(CC(C)C)c(=O)[nH]c1=O	x	x	x	101	x	x
COC(=O)c1cccc(CSc2nc3ccccc3[nH]2)c1	60*	0	0.4	98	0.8	1
Cc1cc(O)ccc1Nc1nc(-c2cccs2)cs1	78*	1	0.2	100	0.7	22
O=C(Nc1ccc(N2CCOCC2)c(Cl)c1)c1ccco1	59*	1	0.4	104	0.9	52
N#C/C(=N\Nc1ccccc1)C(=N)N1CCCCC1	61*	0	0.4	96	0.9	2
CC(=O)Nc1ccc(NC(=O)C(C)OC(=O)C2CCCCC2)cc1 (centres undefined)	x	x	x	90	x	x
O=C(NC1CCN(C(=O)Nc2cccc(Cl)c2)CC1)C1CCCCC1	x	x	x	89	x	x
COc1ccc(N2CCN(S(=O)(=O)c3c(C)[nH]c(C)c3C(=O)N3CCCC3)CC2)cc1	x	x	x	99	x	x
CCOc1ccc(NC(=O)c2ccc(NC(=O)c3ccc(NC(N)=O)cc3)cc2)cc1	x	x	x	97	x	x
O=C(NCC1CCCCC1)c1cccc(S(=O)(=O)N2CCCC2)c1	x	x	x	100	x	x
CCc1nc2c(oc3ccccc32)c(=O)[nH]1	2	0	1	99	1	2
C/C(=N\NC(=O)c1ccc(O)cc1)c1cccc(NC(=O)c2ccccc2C)c1	x	x	x	99	x	x
Cc1ccc(S(=O)(=O)N2CCN(C(=O)CN3C(=O)c4ccc([N+](=O)[O-])cc4C3=O)CC2)cc1C	x	x	x	101	x	x
CCCCNC(=O)C1c2ccccc2OCC(=O)N1CCc1c[nH]c2ccccc12 (centres undefined)	x	x	x	104	x	x
O=C(c1ccccc1Cl)N1CCC(c2nc3c(nnn3Cc3ccco3)c(=O)[nH]2)CC1	-3	1	1	92	0.9	0
Nc1ccc2nc(-c3ccccc3)sc2c1	90*	0	0.1	99	0.8	26
CCCCN1CC(=O)N2[C@H]3c4ccccc4OC[C@@H]3[C@H](C(=O)OCC)[C@]2(C)C1=O	x	x	x	100	x	x
COc1ccc(C(=O)COc2cccc(NC(=O)c3ccco3)c2)cc1	8	1	0.9	97	0.9	11
C=CCN=C1NN=C(c2cc(C)n(CC=C)c2C)CS1	92*	0	0.1	96	0.9	41
O=C(CC(=O)N1CCOCC1)N1CCOCC1	x	x	x	99	x	x
Cc1c(N=Cc2nc3ccccc3[nH]2)c(=O)n(-c2ccccc2)n1C	31	1	0.7	106	1	3
Cc1cc(C)c(NC(=O)CN(C)C(=O)C2CC(=O)N(c3cccc4ccccc34)C2)c(C)c1 (centres undefined)	x	x	x	100	x	x

Assay outcomes from PubChem BioAssay.
